Tests used:
Acetylcholinesterase [1] = molecular target: T1, Acetylcholinesterase (Homo sapiens, UniProt P22303); test: Inhibition of AChE (unknown origin) using acetylthiocholine iodide as substrate incubated for 25 mins by Ellman's method
Method in brief: (§1)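 Ellman spectrophotometric assay, slightly modified. Compounds were dissolved in tween 80 (0.06% final per reaction), then diluted in 2% tween 80–water. The enzyme, substrate (acetylthiocholine iodide for AChE, butyrylthiocholine iodide for BuChE) and compound were incubated in Na2HPO4/NaH2PO4 buffer pH 8.0 at 30 °C for 25 min. The reaction was stopped with 20% SDS, 10 mmol/L DTNB was added, and absorbance was read at 412 nm. Five concentrations per compound, in triplicate, spanned 20–80% inhibition. IC50 was calculated by the Bliss method and reported as mean ± SD.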

Cholinesterase = Cholinesterase (Homo sapiens, UniProt P06276); test: Inhibition of BuChE (unknown origin) using butyrylthiocholine iodide as substrate incubated for 25 mins by Ellman's method
Cholinesterase, sequence (P06276 whole entry): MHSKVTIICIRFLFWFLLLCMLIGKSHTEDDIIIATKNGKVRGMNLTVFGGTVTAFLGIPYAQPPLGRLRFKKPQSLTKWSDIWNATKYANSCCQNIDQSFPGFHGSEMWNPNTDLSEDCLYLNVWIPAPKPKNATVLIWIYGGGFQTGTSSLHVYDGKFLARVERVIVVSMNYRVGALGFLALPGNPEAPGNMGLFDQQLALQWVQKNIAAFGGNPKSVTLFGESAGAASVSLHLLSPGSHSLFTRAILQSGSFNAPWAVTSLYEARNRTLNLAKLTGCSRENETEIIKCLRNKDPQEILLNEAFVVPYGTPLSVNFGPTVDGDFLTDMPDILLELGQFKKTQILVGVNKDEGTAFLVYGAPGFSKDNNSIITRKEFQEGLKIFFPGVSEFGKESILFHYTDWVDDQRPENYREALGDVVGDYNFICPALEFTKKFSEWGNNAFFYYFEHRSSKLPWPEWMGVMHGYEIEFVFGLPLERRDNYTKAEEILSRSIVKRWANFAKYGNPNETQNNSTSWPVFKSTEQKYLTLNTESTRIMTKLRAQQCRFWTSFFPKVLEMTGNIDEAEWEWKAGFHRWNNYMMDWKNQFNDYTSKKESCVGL
Method in brief: as §1, with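 “min.” for “min. The reaction was stopped with 20% SDS, 10 mmol/L DTNB was added, and absorbance was read at 412 nm. Five concentrations per compound, in triplicate, spanned 20–80% inhibition.”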

[2] = molecular target: Cholinesterases; ACHE & BCHE (Homo sapiens) (UniProt P06276+P22303); test: Selectivity ratio of IC50 for BChE (unknown origin) to IC50 for AChE (unknown origin)
Cholinesterases; ACHE & BCHE (Homo sapiens), sequence (P06276 whole entry, looked up): as the sequence (P06276 whole entry) above
Cholinesterases; ACHE & BCHE (Homo sapiens), sequence (P22303 whole entry, looked up): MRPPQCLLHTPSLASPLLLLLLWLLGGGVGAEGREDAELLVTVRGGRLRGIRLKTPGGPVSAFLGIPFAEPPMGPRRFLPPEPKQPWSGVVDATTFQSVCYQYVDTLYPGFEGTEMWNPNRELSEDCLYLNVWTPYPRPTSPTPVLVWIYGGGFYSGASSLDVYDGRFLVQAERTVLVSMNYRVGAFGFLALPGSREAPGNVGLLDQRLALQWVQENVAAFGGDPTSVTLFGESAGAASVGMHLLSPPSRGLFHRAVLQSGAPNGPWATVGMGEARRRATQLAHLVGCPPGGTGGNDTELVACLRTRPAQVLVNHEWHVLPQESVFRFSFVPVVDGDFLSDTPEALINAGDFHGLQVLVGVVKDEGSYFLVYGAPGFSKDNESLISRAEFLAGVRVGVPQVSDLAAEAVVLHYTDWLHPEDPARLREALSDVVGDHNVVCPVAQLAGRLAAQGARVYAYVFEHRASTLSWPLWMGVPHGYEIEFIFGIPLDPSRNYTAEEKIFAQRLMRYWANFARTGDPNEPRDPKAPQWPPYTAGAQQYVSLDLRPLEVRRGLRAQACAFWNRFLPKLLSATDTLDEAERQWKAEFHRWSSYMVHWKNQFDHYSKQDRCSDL

[3] = Octanol-water partition coefficient, log P of the compound at pH 7.4 by classical shake-flask method; format: physicochemical
Acetylcholinesterase [4] = molecular target: T1, Acetylcholinesterase; test: Competitive inhibition of AChE (unknown origin) incubated for 25 mins by Lineweaver-Burk plot analysis
Acetylcholinesterase [5] = molecular target: T1, Acetylcholinesterase; test: Non-competitive inhibition of AChE (unknown origin) incubated for 25 mins by Lineweaver-Burk plot analysis

T1 sequence (P22303 whole entry): as the sequence (P22303 whole entry, looked up) above

| SMILES | IC50 (Acetylcholinesterase [1]) [µM] | IC50 (Cholinesterase) [µM] | Ratio IC50 [2] | logD [3] | Ki (Acetylcholinesterase [4]) [µM] | Ki (Acetylcholinesterase [5]) [µM] |
| --- | --- | --- | --- | --- | --- | --- |
| CCN(CC)CCCCCOc1ccc(C(=O)/C=C/c2ccccc2)cc1 | 34.1 | 26.3 | 0.77 | 1.84 |  |  |
| CCCCN(CCCC)CCCOc1ccc(C(=O)/C=C/c2ccccc2)cc1 | 152 | 68.3 | 0.45 | 2.06 |  |  |
| CCN(CC)CCCCCCOc1ccc(C(=O)/C=C/c2ccccc2)cc1 | 50.4 | 18.5 | 0.37 | 1.91 |  |  |
| CCCCN(CCCC)CCCCCOc1ccc(C(=O)/C=C/c2ccccc2)cc1 | 76.9 | 96.9 |  | 2.14 |  |  |
| CCCCN(CCCC)CCOc1ccc(C(=O)/C=C/c2ccccc2)cc1 | 253 | 279 | 1.1 | 2 |  |  |
| CCCN(CCC)CCOc1ccc(C(=O)/C=C/c2ccccc2)cc1 | 64.5 | 52.6 | 0.81 | 1.86 |  |  |
| CCCN(CCC)CCCCOc1ccc(C(=O)/C=C/c2ccccc2)cc1 | 5.91 | 8.84 | 1.5 | 1.95 |  |  |
| CCN(CC)CCCOc1ccc(C(=O)/C=C/c2ccccc2)cc1 | 22.5 | 20.1 | 0.89 | 1.71 |  |  |
| CCN(CC)CCCCOc1ccc(C(=O)/C=C/c2ccccc2)cc1 | 23.2 | 10.2 | 0.44 | 1.74 |  |  |
| CN(C)CCCCCOc1ccc(C(=O)/C=C/c2ccccc2)cc1 | 13.1 | 17.4 | 1.33 | 1.73 |  |  |
| CN(C)CCOc1ccc(C(=O)/C=C/c2ccccc2)cc1 | 4.68 | 20.4 | 4.35 | 1.49 | 7.99 | 3.52 |
| CN(C)CCCOc1ccc(C(=O)/C=C/c2ccccc2)cc1 | 10.5 | 32.3 | 3.08 | 1.59 |  |  |
| CCCN(CCC)CCCCCCOc1ccc(C(=O)/C=C/c2ccccc2)cc1 | 44.1 | 40.7 | 0.92 | 2.07 |  |  |
| CN(C)CCCCOc1ccc(C(=O)/C=C/c2ccccc2)cc1 | 8.95 | 11.8 | 1.32 | 1.64 |  |  |
| CN(C)CCCCCCOc1ccc(C(=O)/C=C/c2ccccc2)cc1 | 14.2 | 10.4 | 0.73 | 1.8 |  |  |
| CCCCN(CCCC)CCCCCCOc1ccc(C(=O)/C=C/c2ccccc2)cc1 | 163 | 75.1 | 0.46 | 2.19 |  |  |
| O=C(/C=C/c1ccccc1)c1ccc(O)cc1 [4'-HYDROXYCHALCONE] | > 500 | > 500 |  |  |  |  |
| CCN(CC)CCOc1ccc(C(=O)/C=C/c2ccccc2)cc1 | 7.63 | 31.6 | 4.14 | 1.61 |  |  |
| CCCN(CCC)CCCCCOc1ccc(C(=O)/C=C/c2ccccc2)cc1 | 29.5 | 39.7 | 2.09 | 2.01 |  |  |
| CCCCN(CCCC)CCCCOc1ccc(C(=O)/C=C/c2ccccc2)cc1 | 21.9 | 41.9 | 1.91 | 2.09 |  |  |
| CCCN(CCC)CCCOc1ccc(C(=O)/C=C/c2ccccc2)cc1 | 24.6 | 10.1 | 0.41 | 1.91 |  |  |

Reference: ChEMBL document CHEMBL3352241, “Design, synthesis and pharmacological evaluation of chalcone derivatives as acetylcholinesterase inhibitors” (Bioorg Med Chem, 2014)
